An excerpt weighted towards active compounds, which were near 4.1% of everything screened.
KCC2 mod: KCC2 cotransporter modulators, thallium flux, primary screen, cell-based, HEK293 KCC2, FluoZin-2 fluorescence, MLSMR. Solute carrier family 12 member 5 (Homo sapiens), Q9H2X9. KCC2 cells, thallium flux FluoZin-2 fluorescence. B-score of Tl+ flux slope (higher = more flux/activation; lower = inhibition) at 10 µM. hit rate 2.2% among 190,000. AID 1456, 2008;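 active = thallium flux slope and its plate-corrected score both differing from the plate sample mean at a set confidence after two filtering rounds, in either direction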;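 note: slope of fluorescence scaled to starting intensity during 10 to 20 s after thallium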
hERG protect: hERG rescue from dofetilide block, primary screen, cell-based, CHO-hERG, FluxOR thallium flux, dofetilide IC70; dofetilide IC70 present; activation (rescue from dofetilide block), less the hit threshold, % at 10 µM; hit rate 0.51% among 310,000;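 active = activation above the mean of controls blocked by dofetilide plus 5 SD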;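 note: thallium influx through hERG after potassium depolarization seen as dye fluorescence rise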
KCNK3 inh: human KCNK3 channel inhibitors, primary screen, CHO cells, FluxOR thallium flux, B-score; Potassium channel subfamily K member 3 (Homo sapiens), O14649; FluxOR fluorescence; stronger effect = lower value; B-score at 10 µM; hit rate 0.84% among 340,000;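 active = B-score under library mean minus 4 SD, starting fluorescence ratio at most library mean plus 5 SD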;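 note: more negative B-score means stronger inhibition of thallium flux through KCNK3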
KCNK9 inh: KCNK9 potassium channel inhibitors, primary screen, HEK293 cells, thallium flux | FluxOR thallium flux fluorescence; stronger effect = lower value | hit rate 1.2% among 310,000 | B-score at 10 µM;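 active = ratio B-score over 3 SD below the library mean, with starting fluorescence within 5 SD of its mean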;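 note: negative B-score means less thallium flux so channel inhibition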
KCNQ1 block: inhibitors of human KCNQ1 channel, primary screen, cell-based, thallium flux, high-throughput; hit rate 1.3% among 310,000; CHO-K1 KCNQ1, FluxOR thallium flux fluorescence; stronger effect = higher value; Potassium voltage-gated channel subfamily KQT member 1 (Homo sapiens), P51787; B-score at 10 µM;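 active = compounds whose thallium flux B-score, printed positive for inhibition, exceeds three library SD while starting fluorescence stays within three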;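 note: channel opened by potassium depolarization with thallium stimulus after 20 min compound exposure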
KCNQ1 pot: potentiators or activators of KCNQ1 channel, primary screen, cell-based, thallium flux, high-throughput; CHO-K1 KCNQ1, thallium flux FluxOR fluorescence; stronger effect = higher value; B-score at 10 µM; hit rate 0.35% among 310,000; AID 2648, 2010;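 active = fluorescence ratio B-score, a plate-corrected score, at least three library SD, with initial intensity B-score within 5 SD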
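Medium – assay buffer, equal DMSO in all wells · Material – CHO-K1 cell line with stable KCNQ1 potassium channel expression · Signal – kinetic FluxOR thallium fluorescence, 10-s 1-Hz baseline, 110-s post-stimulus read · Compound – single concentration per compound, DMSO matched to controls · Schedule – 37 °C overnight plating, 90-min dark dye load, 20-min compound pretreatment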
KCNK9 block conf: KCNK9 potassium channel inhibitors, confirmation, HEK293 cells, thallium flux, duplicate | AID 492992, 2010 | inhibition, % at 10 µM | shares compounds with KCNK9 inh | FluxOR thallium flux fluorescence | hit rate 43% among 4,900;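 active = thallium signal inhibited by more than 5 SD of the compound-free buffer control wells, on both duplicate plates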;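 note: 0% = assay buffer control wells without compound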
Kir21 sel: mouse Kir2.1 channel inhibition, confirmation, selectivity assay for KCNK9 modulator project, cell-based, HEK293, thallium flux. shares compounds with KCNK9 inh. Kir2.1 cells, FluxOR thallium flux fluorescence. inhibition, % at 10 µM. hit rate 4% among 4,900;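 active = thallium signal drop more than 5 SD beyond the mean of the no-compound control wells, seen in both duplicate plates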;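 note: signal is fluorescence rise after thallium addition divided by baseline fluorescence; plate controls were assay buffer only for no effect and full block by chlorpromazine control for full effect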
Target sequence (P35561 whole entry, looked up): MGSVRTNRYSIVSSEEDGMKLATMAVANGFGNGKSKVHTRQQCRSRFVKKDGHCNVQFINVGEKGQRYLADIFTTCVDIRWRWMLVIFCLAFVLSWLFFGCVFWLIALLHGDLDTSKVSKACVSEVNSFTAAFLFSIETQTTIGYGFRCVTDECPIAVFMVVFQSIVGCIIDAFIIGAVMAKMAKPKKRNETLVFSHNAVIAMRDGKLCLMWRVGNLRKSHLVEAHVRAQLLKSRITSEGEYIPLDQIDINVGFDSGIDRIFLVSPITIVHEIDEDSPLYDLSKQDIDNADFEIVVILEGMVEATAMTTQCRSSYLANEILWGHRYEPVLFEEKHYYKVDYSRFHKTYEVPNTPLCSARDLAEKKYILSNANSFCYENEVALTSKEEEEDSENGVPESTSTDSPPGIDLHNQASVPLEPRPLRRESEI
HEK293 Tl ctr: thallium flux in non-induced HEK293 cells, confirmation, counter-screen for KCNK9 inhibitor project, cell-based, second counter screen, non-induced KCNK9-HEK293; shares compounds with KCNK9 inh; FluxOR thallium flux; inhibition, % at 10 µM; hit rate 40% among 4,900;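 active = thallium signal drop beyond 5 SD of the untreated control mean, on both duplicate plates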;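 note: plate controls were buffer only IC0 wells for no effect and SID17386958 at its maximal inhibitory level for full effect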
* = called active by the depositor; i = inactive; x = not tested or not shown.

SMILES | KCC2 mod | hERG protect | KCNK3 inh | KCNK9 inh | KCNQ1 block | KCNQ1 pot | KCNK9 block conf | Kir21 sel | HEK293 Tl ctr
Nc1nnc(SCC(=O)NNC(=O)c2ccccc2)s1 | x | x | i | x | x | x | x | x | x
COc1cc(/C=C(\C#N)C(=O)Nc2cccc(C(=O)O)c2)ccc1OCc1ccc(F)cc1 | x | -7 | i | i | i | i | x | x | x
Cc1cccc(N=Nc2c(C)nn(-c3ccccc3)c2N)c1C | 0.6 | -5 | i | -9.3* | i | i | 34%* | i | i
CCOC(=O)c1cc2occc2n1Cc1ccc(F)cc1 | 0.1 | -8 | i | -8.3* | i | i | i | i | 30%*
CC(=O)c1cccc(NC(=O)C(C)OC(=O)Cc2n[nH]c(=O)c3ccccc23)c1 (stereo not drawn) | x | -19 | i | i | i | i | x | x | x
CCCCCCCCCCn1c2c(c(=N)c3c1CCC3)CCC2 | 0.59 | 58* | i | -18* | 6* | i | 63%* | 86%* | 26%*
COc1ccc(NC(=O)c2cccnn2)cc1 | x | -5 | i | i | i | i | x | x | x
Cn1nc(-c2ccc(N3CCCCC3)c(NC(=O)c3ccco3)c2)c2ccccc2c1=O | x | -13 | i | -15* | i | i | 73%* | i | 36%*
N=c1c2c(-c3ccccc3)c(-c3ccccc3)n(Cc3ccco3)c2ncn1Cc1ccccc1 | -1.5 | -31 | i | -15* | 10* | i | 60%* | 52%* | 28%*
COc1ccc(C(=O)CSc2nc(C(C)(C)C)nc3ccccc23)cc1 | 0.8 | -4 | i | -10* | i | i | 46%* | 35%* | 30%*
O=C(O)c1cn[nH]c1-n1cnnn1 | -0.0057 | -15 | i | i | i | i | x | x | x
O=C(CN1C(=O)S/C(=C\c2cccc(Cl)c2)C1=O)NCCCn1ccnc1 | x | -18 | i | i | i | i | i | i | i
COc1ccc(Nc2oc(COc3ccc(OC)cc3)nc2C#N)cc1 | 0.41 | -8 | i | i | i | i | x | x | x
O=C(CSc1ccccc1)N1CCc2ccccc21 | -1.7 | -7 | i | i | i | i | x | x | x
Nc1nc(N)nc(C2C=CCCC2)n1 (stereo not drawn) | x | x | i | x | x | x | x | x | x
N#C/C(=C\c1ccc(Sc2nc3ccccc3[nH]2)o1)c1ccccc1 | 0.35 | -6 | i | i | 13* | i | i | i | i
CC(C)(C)OC1NS(=O)(=O)OCC1NCOC(Cl)(Cl)Cl (stereo not drawn) | x | -3 | i | i | i | i | x | x | x
Cc1ccc(S(=O)(=O)N2CCC(NC(=O)c3cccnc3)CC2)cc1Cl | x | -9 | i | i | i | i | x | x | x

Assay outcomes as filed in PubChem.
